Screens deposited in PubChem by several laboratories.
The list is not random: actives were taken first. Their share in the collection is about 3.8%.
Beta apoptosis = blocks beta cell apoptosis; protection from apoptosis, % (test concentration not listed); INS-1E cytokine-induced death, ATP luminescence, 48 h; percent of positive-control rescue, neutral wells zero; actives 0.8% (n = 300,000);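 active = Every replicate reaches about 75%, or at least half do and their mean reaches it too, limit read from the data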;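 note: 0% = cytokine-treated negative control wells and 100% = positive control rescue; higher means more ATP so stronger rescue from cytokine killing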
MC4R ag barr = activates human MC4R beta-arrestin recruitment; P32245; U2OS MC4R beta-arrestin complementation, luminescence; percent of melanotan II response, DMSO zero; activation, % at 8.9 µM; actives 0.98% (n = 360,000);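 active = activation above a per-plate cutoff, the mean activation of sample wells on that plate plus 3 SD, cut at about 8% in these data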
CSC inhib = cancer stem cell inhibition; AID 2717; inhibition, % at 7.5 µM; cancer stem cell-like cells viability, luminescence; actives 1.1% (n = 300,000); in the data active = inhibition above about 75%; tested in HMLE shEcad cells
MC4R antag cAMP = antagonists of human melanocortin 4 receptor (MC4R); P32245; MC4R-expressing cells, MTII-stimulated cAMP, LANCE TR-FRET; inhibition, % at 6.5 µM; actives 0.48% (n = 360,000); AID 540295;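 active = inhibition above its plate's cutoff, the mean of tested wells on that plate plus 3 SD, cut at about 29% in these data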;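 note: 0% = Melanotan II alone and 100% = Melanotan II plus saturating MCL0020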
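Assay system: U2OS-MC4R stable cell line; Also added: Melanotan II; Technique: Eu-cAMP/anti-cAMP TR-FRET, emission 671 nm; Times: 30-min compound, 1-h challenge, 1-h detection, room temperature.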
TMEM16A inh = inhibitors of mouse TMEM16A calcium-activated chloride channel; Q8BHY3; HEK293 TMEM16A/YFP iodide influx fluorescence, ionomycin; normalized B-score (activity score, 25-100; higher = stronger inhibition) at 10 µM; actives 1.2% (n = 310,000);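 active = ratio plate-corrected score three or more library SD toward inhibition, starting fluorescence score within five deviations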;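 note: score derived from kinetic fluorescence span divided by baseline fluorescence per well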
Target sequence (Q8BHY3 whole entry, looked up): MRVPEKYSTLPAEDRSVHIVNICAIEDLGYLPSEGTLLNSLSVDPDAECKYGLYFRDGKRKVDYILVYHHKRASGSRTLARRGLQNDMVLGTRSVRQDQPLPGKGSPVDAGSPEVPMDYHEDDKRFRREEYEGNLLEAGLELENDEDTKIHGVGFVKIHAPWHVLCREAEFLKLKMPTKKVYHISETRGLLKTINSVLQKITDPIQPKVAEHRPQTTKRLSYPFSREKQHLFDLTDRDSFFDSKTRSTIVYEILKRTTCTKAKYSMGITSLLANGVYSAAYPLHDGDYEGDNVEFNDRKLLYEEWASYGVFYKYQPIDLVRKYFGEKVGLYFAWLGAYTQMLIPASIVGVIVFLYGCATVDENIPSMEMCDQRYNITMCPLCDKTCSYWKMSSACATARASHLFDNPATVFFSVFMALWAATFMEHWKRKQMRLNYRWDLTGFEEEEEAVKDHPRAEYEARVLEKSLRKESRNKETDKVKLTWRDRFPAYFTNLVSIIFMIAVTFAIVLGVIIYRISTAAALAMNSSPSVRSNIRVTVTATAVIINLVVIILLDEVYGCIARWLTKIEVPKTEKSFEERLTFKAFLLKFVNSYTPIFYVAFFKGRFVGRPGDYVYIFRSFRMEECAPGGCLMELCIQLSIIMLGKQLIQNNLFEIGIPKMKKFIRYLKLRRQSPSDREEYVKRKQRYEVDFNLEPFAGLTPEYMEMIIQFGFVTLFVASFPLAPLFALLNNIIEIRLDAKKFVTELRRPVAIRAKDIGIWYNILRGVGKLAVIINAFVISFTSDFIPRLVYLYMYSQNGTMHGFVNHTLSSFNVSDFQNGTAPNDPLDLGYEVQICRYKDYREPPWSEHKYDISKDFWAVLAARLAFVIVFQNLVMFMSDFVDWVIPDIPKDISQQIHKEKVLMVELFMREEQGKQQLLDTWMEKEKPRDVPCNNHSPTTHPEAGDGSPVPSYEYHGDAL
ANO1 activ = activators or potentiators of mouse TMEM16A chloride channel; Q8BHY3; HEK293 TMEM16A/YFP-H148Q/I152L, iodide quench fluorescence; active compounds read low; actives 0.3% (n = 340,000); B-score at 10 µM;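 active = fluorescence-ratio B-score plate-corrected deviation score at least 3 library SD below zero, with starting fluorescence score within 5 deviations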;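 note: channel opened by trigger with iodide after compound preincubation; score built on the fluorescence ratio of max minus min over baseline; more negative score means more quench and so TMEM16A activation or potentiation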
cAMP nonselect = counter-screen for MC4R antagonists: nonselective cAMP signaling inhibitors | shares compounds with MC4R antag cAMP | parental U2OS, forskolin cAMP, LANCE TR-FRET | inhibition, % at 6.5 µM | actives 26% (n = 1,600) | AID 602193;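 active = mean inhibition over triplicates above the low-control well mean plus 3 SD, set per campaign, cut at about 13% in these data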;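 note: signal is single emission at 671 nm which falls as cellular cAMP rises; 0% = forskolin-stimulated wells and 100% = buffer without forskolin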
MC4R cAMP antag = human MC4R cAMP antagonism confirmation | MC4R-expressing cells, MTII-stimulated cAMP, TR-FRET | actives 27% (n = 1,600) | shares compounds with MC4R antag cAMP | inhibition, % at 6.5 µM; in the data active = inhibition above about 29%;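 note: 0% = agonist stimulated wells alone and 100% = agonist stimulated wells plus saturating reference antagonist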
An asterisk follows results filed as active; i = inactive; nt = not tested or not shown; + = active, no number; ! = a repeat was not active.

SMILES	Beta apoptosis	MC4R ag barr	CSC inhib	MC4R antag cAMP	TMEM16A inh	ANO1 activ	cAMP nonselect	MC4R cAMP antag
c1cn2c(NC3CCCC3)c(-c3ccc(N4CCOCC4)cc3)nc2cn1	8.6	-0.2	-9.5	7.2	i	i	nt	nt
Cc1ccc(C=NNc2nc3c([nH]2)c(=O)n(C)c(=O)n3C)cc1	nt	-1.8	nt	43.1*	nt	i	1.7	0.3
NNC(=O)CNC(=O)CNS(=O)(=O)c1ccccc1	-5.2	-3.8	8.0	29.1*	i	i	-2.0	-7.3
O=C(COc1ccc(F)cc1)Nc1nc(-c2cccnc2)cs1	nt	1.9	nt	7.0	nt	nt	nt	nt
O=[N+]([O-])c1cc(S(=O)(=O)C(F)(F)F)ccc1Sc1nc2ccccc2s1	-5.0	-3.2	101.0*	56.5*	i	i	11.3	43.4*
O=C(O)Cc1coc2ccc3ccccc3c12	-0.2	-3.3	2.3	2.7	i	i	nt	nt
Cc1cc(C(=O)c2ccc(Cl)cc2)c(NC(=O)CCl)s1	21.8	-0.3	9.1	40.6*	i	i	23.6*	64.9*
CCOc1ccc(C2C(C(=O)c3ccc(C)o3)=C(O)C(=O)N2c2nc(C)c(C(=O)OC)s2)cc1 (stereo unspecified)	-3.5	1.0	12.0	+	i	i	74.5*	143.4*
COc1ccc(-c2cc(C(=O)Nc3ccc(Br)cc3)no2)cc1	-0.1	2.3	-8.3	28.8*	i	i	3.8	12.5
COc1ccc2c(C=Nc3c(C)n(C)n(-c4ccccc4)c3=O)c(O)n(Cc3ccco3)c(=O)c2c1	4.1	-1.7	nt	37.0*!	i	i	2.1	0.6
COc1ccc(CNC(=O)c2oc3ccc(S(=O)(=O)N4CCOCC4)cc3c2C)cc1	-3.9	0.7	5.3	31.8*	i	i	-0.8	4.2
O=C(CCC1CCCCC1)Nc1nncs1	-2.5	-1.5	-10.0	0.1	i	i	nt	nt
COC(=O)c1ccccc1NC(=O)CNC(=O)c1ccc(OC)c(OC)c1	-4.5	0.8	-5.2	31.0*	i	i	5.9	2.0
COc1ccccc1OC(=O)CCN1c2ccccc2Sc2ccccc21	5.6	-1.2	8.7	2.1	i	i	nt	nt
CSCCC(NC(=O)c1ccc([N+](=O)[O-])cc1Cl)C(=O)OC(C)C(=O)NCc1ccco1 (stereo unspecified)	-0.8	-2.1	-2.0	28.7*	i	i	8.5	18.4
COc1ccccc1CNC(=O)c1oc2ccc(S(=O)(=O)N3CCCC3)cc2c1C	9.1	-0.5	-0.5	29.3*	i	i	4.4	11.7
CCOC(=O)c1ccc2ncc(C(=O)OCC)c(Nc3ccc(N4CCOCC4)cc3)c2c1	32.7	1.0	40.2	47.6*	i	i	2.7	48.1*
CCN(CC)C(=O)C1=C(C)N(Cc2ccc(OC)cc2)C(=O)C(CC(=O)NC2CCCCC2)C1 (stereo unspecified)	nt	1.1	nt	24.4	nt	nt	nt	nt
COc1cccc2[nH]c3c(N4CCN(Cc5ccc6c(c5)OCO6)CC4)ncnc3c12	40.5	nt	-1.7	nt	i	nt	nt	nt
O=C(Nc1ccccc1)c1ccccc1OS(=O)(=O)c1ccccc1	-5.8	2.0	-0.2	4.0	i	i	nt	nt
COc1ccc(CC2(CO)CCN(Cc3cnn(C)c3C)CC2)cc1	3.5	-0.8	-4.8	29.7*	i	i	-2.9	-14.3
O=S(=O)(c1ccc(Br)c2nsnc12)N1CCOCC1	-1.5	-2.1	-3.3	29.9*	i	i	11.4	25.3
O=C(N/N=C/c1cccc(Cl)c1Cl)Nc1ccccc1	-6.6	0.4	-5.9	1.2	i	i	nt	nt
COc1ccc(-c2ccc(CCC(=O)O)n2CC(=O)Nc2ccccc2C)cc1	nt	-0.7	nt	30.7*	i	i	2.6	1.4
CCn1c(-c2ccc(N)cc2)nc2ccccc21	-5.1	-0.6	-9.2	1.2	i	i	nt	nt
SMILES	Beta apoptosis	MC4R ag barr	CSC inhib	MC4R antag cAMP	TMEM16A inh	ANO1 activ	cAMP nonselect	MC4R cAMP antag
CCN1CCN(c2ccc(NC(=O)c3ccc(Br)o3)cc2)CC1	nt	-2.6	nt	-5.6	nt	i	nt	nt
CC(C)(C)c1ccc(-n2nc(C#N)c(Cl)cc2=O)cc1	nt	-2.7	nt	94.1*	nt	i	40.9*	89.5*
NNc1nc(-c2ccccc2Cl)nc2ccccc12	0.1	-0.4	-4.2	2.7	i	i	nt	nt
CC(C)(CC(=O)O)CC(=O)N1CCN(c2nc3ccc(Cl)cc3s2)CC1	3.6	-0.8	-2.6	5.4	i	i	nt	nt
N#Cc1ccccc1S(=O)(=O)N1CCN(C(=O)CCc2ccccc2)CC1	-2.7	-0.4	nt	-3.0	nt	i	nt	nt
COC(=O)c1ccc(/C=C/C(=O)OCC(=O)Nc2sccc2C(N)=O)cc1	-1.6	4.3	1.9	35.8*	nt	i	14.9*	29.5*
O=C(Nc1ccccc1C(=O)N1CCCC1)c1ccc(Cl)c([N+](=O)[O-])c1	-10.6	1.6	nt	36.3*	i	i	4.7	25.2
CCCCOC(=O)c1ccc(NC(=O)C(=O)NCCN(C)C)cc1	-3.8	1.3	21.0	2.7	i	i	nt	nt
Clc1ccc(OCCCCCN2CCCC2)c(Br)c1	1.6	-2.5	23.5	30.1*	i	i	1.1	-10.9
O=C(NOCc1cscn1)Nc1ccccc1	nt	-3.4	nt	5.5	nt	i	nt	nt
O=C(COC(=O)Cc1ccc(Br)cc1)Nc1ccc(Cl)cn1	0.0	4.5	2.7	-0.2	nt	i	nt	nt
C#CCOCCOCCOCCNc1nc(N2CCN(C(=O)CCCCCCCCCCNC(=O)[C@H](CCCCN)n3cc(C[C@@H](C)CC)nn3)CC2)nc(N2CCN(C(=O)CCCCCCCCCCNC(=O)[C@H](CCCCN)n3cc(C[C@@H](C)CC)nn3)CC2)n1	114.5*	-0.3	165.8*	75.4*	25*	-22.1*	34.1*	83.6*
